The source made the active and inactive calls.
Assays:
[1] = molecular target: 5'-AMP-activated protein kinase catalytic subunit alpha-1 (Homo sapiens) (UniProt Q13131); assay: Inhibition of recombinant full-length human AMPKalpha1 at 10 uM using AMARAASAAALARRR as substrate measured after 40 mins in presence of [gamma33P]ATP by scintillation counting method
[2] = species: Mus musculus; assay: Inhibition of recombinant mouse ARG M982V/A562 mutant (27 to end residues) at 10 uM using EAIYAAPFAKKK as substrate measured after 40 mins in presence of [gamma33P]ATP by scintillation counting method
[3] = molecular target: CDK6/cyclin D3 (Homo sapiens) (UniProt P30281+Q00534); assay: Inhibition of recombinant full-length human CDK6/cyclin D3 at 10 uM using histone H1 as substrate measured after 40 mins in presence of [gamma33P]ATP by scintillation counting method; format: protein-complex assay
[4] = molecular target: Cyclin-Y/Cyclin-dependent kinase 16 (Homo sapiens) (UniProt Q00536+Q8ND76); assay: Inhibition of recombinant full length human CDK16/cyclinY at 10 uM using PKSPKARKKL as substrate measured after 120 mins in presence of [gamma33P]ATP by scintillation counting method; format: protein-complex assay
[5] = molecular target: Casein kinase II subunit alpha (Homo sapiens) (UniProt P68400); assay: Inhibition of recombinant full length human CK2alpha1 at 10 uM using RRRDDDSDDD as substrate measured after 40 mins in presence of [gamma33P]ATP by scintillation counting method
Sequence of Casein kinase II subunit alpha (Homo sapiens) (P68400 whole entry, looked up): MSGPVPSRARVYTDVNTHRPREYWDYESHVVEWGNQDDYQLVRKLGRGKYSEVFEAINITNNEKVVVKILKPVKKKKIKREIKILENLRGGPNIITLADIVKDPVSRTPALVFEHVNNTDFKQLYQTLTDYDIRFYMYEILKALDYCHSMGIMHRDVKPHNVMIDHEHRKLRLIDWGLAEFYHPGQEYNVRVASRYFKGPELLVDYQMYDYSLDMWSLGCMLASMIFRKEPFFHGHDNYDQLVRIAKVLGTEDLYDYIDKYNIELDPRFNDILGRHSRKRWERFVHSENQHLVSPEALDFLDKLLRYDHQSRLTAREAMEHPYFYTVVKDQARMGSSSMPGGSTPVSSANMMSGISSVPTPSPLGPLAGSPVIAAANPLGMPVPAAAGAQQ

[6] = system: Eukaryotic elongation factor 2 kinase (Homo sapiens), O00418 [H23R]; assay: Inhibition of recombinant human EEF2K H23R mutant (2 to end residues) at 10 uM using RKKFGESEKTKTKEFL as substrate measured after 40 mins in presence of [gamma33P]ATP by scintillation counting method
[7] = molecular target: Tyrosine-protein kinase Fer (Homo sapiens) (UniProt P16591); assay: Inhibition of recombinant human FER (541 to end residues) at 10 uM using KKKSPGEYVNIEFG as substrate measured after 40 mins in presence of [gamma33P]ATP by scintillation counting method
[8] = molecular target: Vascular endothelial growth factor receptor 1 (Homo sapiens) (UniProt P17948); assay: Inhibition of recombinant human Flt1 (783 to end residues) at 10 uM using KKKSPGEYVNIEFG as substrate measured after 40 mins in presence of [gamma33P]ATP by scintillation counting method
Sequence of Vascular endothelial growth factor receptor 1 (Homo sapiens) (P17948 whole entry): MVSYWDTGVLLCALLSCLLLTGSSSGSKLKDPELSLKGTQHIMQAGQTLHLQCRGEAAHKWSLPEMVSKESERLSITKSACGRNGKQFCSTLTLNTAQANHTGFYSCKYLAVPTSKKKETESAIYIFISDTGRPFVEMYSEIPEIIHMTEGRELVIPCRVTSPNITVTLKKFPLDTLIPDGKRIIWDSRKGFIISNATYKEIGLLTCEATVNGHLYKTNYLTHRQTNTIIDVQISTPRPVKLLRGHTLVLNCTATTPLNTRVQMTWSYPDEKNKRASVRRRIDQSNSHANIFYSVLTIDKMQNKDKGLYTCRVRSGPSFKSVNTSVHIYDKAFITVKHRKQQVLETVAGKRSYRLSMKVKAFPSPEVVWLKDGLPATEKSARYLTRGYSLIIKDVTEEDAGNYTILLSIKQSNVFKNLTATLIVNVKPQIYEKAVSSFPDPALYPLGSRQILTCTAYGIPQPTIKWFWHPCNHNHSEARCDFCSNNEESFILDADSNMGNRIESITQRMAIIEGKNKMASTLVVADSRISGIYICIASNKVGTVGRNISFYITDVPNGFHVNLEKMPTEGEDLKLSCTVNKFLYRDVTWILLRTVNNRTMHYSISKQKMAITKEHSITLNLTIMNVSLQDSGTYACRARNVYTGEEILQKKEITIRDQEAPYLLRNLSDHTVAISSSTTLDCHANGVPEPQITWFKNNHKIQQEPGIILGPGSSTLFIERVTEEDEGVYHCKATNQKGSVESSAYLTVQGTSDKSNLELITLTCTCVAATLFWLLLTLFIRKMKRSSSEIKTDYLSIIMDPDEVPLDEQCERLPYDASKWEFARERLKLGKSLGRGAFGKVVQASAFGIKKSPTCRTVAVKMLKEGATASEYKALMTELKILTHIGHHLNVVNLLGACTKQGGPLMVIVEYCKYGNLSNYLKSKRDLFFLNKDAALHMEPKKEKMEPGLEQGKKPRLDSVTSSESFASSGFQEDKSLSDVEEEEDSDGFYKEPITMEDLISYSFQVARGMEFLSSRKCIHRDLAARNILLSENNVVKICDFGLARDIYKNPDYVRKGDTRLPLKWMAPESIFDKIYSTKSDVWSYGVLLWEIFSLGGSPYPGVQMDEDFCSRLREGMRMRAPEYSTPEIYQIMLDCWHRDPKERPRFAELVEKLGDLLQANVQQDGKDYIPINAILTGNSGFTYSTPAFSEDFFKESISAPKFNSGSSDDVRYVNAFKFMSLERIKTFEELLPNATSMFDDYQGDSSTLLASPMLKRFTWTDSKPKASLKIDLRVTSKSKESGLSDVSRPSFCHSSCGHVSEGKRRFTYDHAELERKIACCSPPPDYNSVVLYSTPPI

[9] = molecular target: Macrophage colony-stimulating factor 1 receptor (Homo sapiens) (UniProt P07333); assay: Inhibition of recombinant human FMS (538 to end residues) at 10 uM using KKKSPGEYVNIEFG as substrate measured after 40 mins in presence of [gamma33P]ATP by scintillation counting method
[10] = molecular target: Insulin-like growth factor 1 receptor (Homo sapiens) (UniProt P08069); assay: Inhibition of recombinant human IGF1R (959 to end residues) at 10 uM using KKKSPGEYVNIEFG as substrate measured after 40 mins in presence of [gamma33P]ATP by scintillation counting method
[11] = molecular target: Insulin receptor-related protein (Homo sapiens) (UniProt P14616); assay: Inhibition of recombinant human IRR (943 to 1266 residues) at 10 uM using myelin basic protein as substrate measured after 40 mins in presence of [gamma33P]ATP by scintillation counting method
[12] = molecular target: Mitogen-activated protein kinase kinase kinase 2 (Homo sapiens) (UniProt Q9Y2U5); assay: Inhibition of recombinant full-length human MEKK2 at 10 uM using myelin basic protein as substrate measured after 40 mins in presence of [gamma33P]ATP by scintillation counting method
Sequence of Mitogen-activated protein kinase kinase kinase 2 (Homo sapiens) (Q9Y2U5 whole entry, the tested form may be a part): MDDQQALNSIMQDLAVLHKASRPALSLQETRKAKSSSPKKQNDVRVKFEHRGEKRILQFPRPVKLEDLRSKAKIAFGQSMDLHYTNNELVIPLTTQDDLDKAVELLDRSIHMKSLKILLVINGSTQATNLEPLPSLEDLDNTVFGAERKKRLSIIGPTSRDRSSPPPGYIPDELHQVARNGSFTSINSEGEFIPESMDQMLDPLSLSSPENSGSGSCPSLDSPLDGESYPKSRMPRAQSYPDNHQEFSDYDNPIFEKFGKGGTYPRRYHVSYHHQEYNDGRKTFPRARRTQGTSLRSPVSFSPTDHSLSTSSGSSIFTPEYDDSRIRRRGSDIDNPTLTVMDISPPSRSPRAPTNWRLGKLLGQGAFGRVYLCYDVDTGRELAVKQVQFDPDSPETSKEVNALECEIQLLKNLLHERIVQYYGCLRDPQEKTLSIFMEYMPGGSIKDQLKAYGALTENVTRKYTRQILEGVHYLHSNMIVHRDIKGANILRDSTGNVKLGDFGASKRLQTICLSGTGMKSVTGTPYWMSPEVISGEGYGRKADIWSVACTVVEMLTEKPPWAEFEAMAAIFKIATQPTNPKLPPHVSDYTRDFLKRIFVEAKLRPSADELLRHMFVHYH

[13] = molecular target: Maternal embryonic leucine zipper kinase (Homo sapiens) (UniProt Q14680); assay: Inhibition of recombinant human MELK (1 to 340 residues) at 10 uM using KKLNRTLSFAEPG as substrate measured after 40 mins in presence of [gamma33P]ATP by scintillation counting method
[14] = molecular target: Mitogen-activated protein kinase kinase kinase 11 (Homo sapiens) (UniProt Q16584); assay: Inhibition of human MLK3 at 10 uM by radiometric method
Outline: (§1)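 Kinase panel of 422 kinases screened by Eurofins KinaseProfiler at a single test-compound concentration of 10 µM.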

[15] = molecular target: Serine/threonine-protein kinase pim-1 (Homo sapiens) (UniProt P11309); assay: Inhibition of recombinant full-length human Pim1 at 10 uM using KKRNRTLTV as substrate measured after 40 mins in presence of [gamma33P]ATP by scintillation counting method
[16] = system: RAC-beta serine/threonine-protein kinase (Homo sapiens), P31751 [S474D]; assay: Inhibition of recombinant full-length human PKBbeta S474D mutant (120 to end residues) at 10 uM using GRPRTSSFAEGKK as substrate measured after 40 mins in presence of [gamma33P]ATP by scintillation counting method
Sequence of RAC-beta serine/threonine-protein kinase (Homo sapiens), P31751 [S474D] (P31751 whole entry S474D): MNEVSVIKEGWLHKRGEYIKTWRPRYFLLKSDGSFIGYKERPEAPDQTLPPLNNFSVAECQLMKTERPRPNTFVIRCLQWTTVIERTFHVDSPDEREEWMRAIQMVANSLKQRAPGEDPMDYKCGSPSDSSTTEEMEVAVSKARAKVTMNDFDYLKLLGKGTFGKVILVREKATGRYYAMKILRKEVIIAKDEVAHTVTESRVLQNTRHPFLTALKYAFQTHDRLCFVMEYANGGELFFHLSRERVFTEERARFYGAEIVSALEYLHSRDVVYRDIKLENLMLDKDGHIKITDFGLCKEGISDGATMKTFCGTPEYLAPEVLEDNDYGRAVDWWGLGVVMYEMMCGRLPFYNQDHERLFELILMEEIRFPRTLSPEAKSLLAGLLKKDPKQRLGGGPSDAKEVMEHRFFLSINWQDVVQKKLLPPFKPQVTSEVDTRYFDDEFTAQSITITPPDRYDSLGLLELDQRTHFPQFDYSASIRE

[17] = molecular target: Protein kinase C beta type (Homo sapiens) (UniProt P05771); assay: Inhibition of recombinant human PKCbeta1 (2 to end residues) at 10 uM using histone H1 as substrate measured after 40 mins in presence of [gamma33P]ATP by scintillation counting method
Sequence of Protein kinase C beta type (Homo sapiens) (P05771 2-671 limits assumed): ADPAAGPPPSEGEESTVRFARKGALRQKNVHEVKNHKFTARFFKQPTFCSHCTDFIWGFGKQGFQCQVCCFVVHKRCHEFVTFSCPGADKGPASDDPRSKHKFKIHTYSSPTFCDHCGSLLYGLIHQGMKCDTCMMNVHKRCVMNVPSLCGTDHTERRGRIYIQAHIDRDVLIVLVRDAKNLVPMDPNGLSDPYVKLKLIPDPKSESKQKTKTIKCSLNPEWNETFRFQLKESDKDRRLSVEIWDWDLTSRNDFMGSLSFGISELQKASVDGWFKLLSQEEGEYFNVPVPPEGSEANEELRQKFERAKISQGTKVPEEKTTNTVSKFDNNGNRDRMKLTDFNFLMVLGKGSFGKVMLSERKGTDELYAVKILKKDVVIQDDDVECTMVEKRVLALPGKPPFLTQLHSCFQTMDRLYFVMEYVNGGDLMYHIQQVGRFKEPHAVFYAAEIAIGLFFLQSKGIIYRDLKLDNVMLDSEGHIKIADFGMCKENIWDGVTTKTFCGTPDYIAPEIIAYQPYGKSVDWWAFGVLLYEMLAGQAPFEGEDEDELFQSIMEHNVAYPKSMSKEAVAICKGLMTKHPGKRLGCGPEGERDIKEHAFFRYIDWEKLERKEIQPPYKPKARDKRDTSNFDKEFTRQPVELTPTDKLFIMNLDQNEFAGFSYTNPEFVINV

[18] = molecular target: Proto-oncogene tyrosine-protein kinase receptor Ret (Homo sapiens) (UniProt P07949); assay: Inhibition of human Ret (658 to end residues) using KKKSPGEYVNIEFG as substrate measured after 40 mins in presence of [gamma33P]ATP by scintillation counting method; outline: as §1
[19] = molecular target: Receptor-interacting serine/threonine-protein kinase 2 (Homo sapiens) (UniProt O43353); assay: Inhibition of human RIPK2 (1 to 299 residues) using myelin basic protein as substrate measured after 120 mins in presence of [gamma33P]ATP by scintillation counting method; outline: as §1
[20] = molecular target: Mitogen-activated protein kinase 11 (Homo sapiens) (UniProt Q15759); assay: Inhibition of recombinant full-length human SAPK2b at 10 uM using myelin basic protein as substrate measured after 40 mins in presence of [gamma33P]ATP by scintillation counting method
[21] = system: Proto-oncogene tyrosine-protein kinase Src (Homo sapiens), P12931 [T341M]; assay: Inhibition of recombinant full-length human Src T341M mutant at 10 uM using GGEEEEYFELVKKKK as substrate measured after 40 mins in presence of [gamma33P]ATP by scintillation counting method
Sequence of Proto-oncogene tyrosine-protein kinase Src (Homo sapiens), P12931 [T341M] (P12931 whole entry T341M, looked up): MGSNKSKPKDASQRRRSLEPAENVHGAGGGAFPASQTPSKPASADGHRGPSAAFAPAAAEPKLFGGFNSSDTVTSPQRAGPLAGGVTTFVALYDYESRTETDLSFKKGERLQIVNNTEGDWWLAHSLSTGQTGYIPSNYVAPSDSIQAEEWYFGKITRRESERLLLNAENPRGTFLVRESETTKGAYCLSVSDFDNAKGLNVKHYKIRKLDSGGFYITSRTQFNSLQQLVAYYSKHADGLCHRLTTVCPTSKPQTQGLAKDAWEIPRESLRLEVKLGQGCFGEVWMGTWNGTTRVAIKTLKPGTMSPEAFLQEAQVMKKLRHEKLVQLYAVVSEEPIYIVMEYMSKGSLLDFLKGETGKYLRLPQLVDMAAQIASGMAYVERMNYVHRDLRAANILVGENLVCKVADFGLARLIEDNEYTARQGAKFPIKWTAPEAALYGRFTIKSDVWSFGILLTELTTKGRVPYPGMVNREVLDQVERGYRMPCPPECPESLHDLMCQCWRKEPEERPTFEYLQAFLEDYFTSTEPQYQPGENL

[22] = molecular target: Testis-specific serine/threonine-protein kinase 2 (Homo sapiens) (UniProt Q96PF2); assay: Inhibition of recombinant full-length human TSSK2 at 10 uM using KKKVSRSGLYRSPSMPENLNRPR as substrate measured after 40 mins in presence of [gamma33P]ATP by scintillation counting method
Sequence of Testis-specific serine/threonine-protein kinase 2 (Homo sapiens) (Q96PF2 whole entry): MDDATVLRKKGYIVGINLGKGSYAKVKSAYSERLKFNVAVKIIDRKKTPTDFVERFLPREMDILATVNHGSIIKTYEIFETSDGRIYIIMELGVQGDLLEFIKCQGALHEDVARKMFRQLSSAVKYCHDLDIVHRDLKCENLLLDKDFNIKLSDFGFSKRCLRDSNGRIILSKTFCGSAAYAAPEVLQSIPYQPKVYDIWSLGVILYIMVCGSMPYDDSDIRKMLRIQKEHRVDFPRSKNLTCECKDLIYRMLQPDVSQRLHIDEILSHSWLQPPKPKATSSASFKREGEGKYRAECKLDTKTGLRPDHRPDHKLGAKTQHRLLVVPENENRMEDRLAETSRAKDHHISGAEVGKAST

[23] = system: Dual specificity protein kinase TTK (Homo sapiens), P33981 [S389A]; assay: Inhibition of recombinant full-length human TTK S389A mutant at 10 uM using MBP as substrate measured after 40 mins in presence of [gamma33P]ATP by scintillation counting method
[24] = molecular target: Death-associated protein kinase 3 (Homo sapiens) (UniProt O43293); assay: Inhibition of human ZIPK (1 to 290 residues) using KKLNRTLSFAEPG as substrate measured after 40 mins in presence of [gamma33P]ATP by scintillation counting method

Measured: inhibition

Sequence of 5'-AMP-activated protein kinase catalytic subunit alpha-1 (Homo sapiens) (Q13131 whole entry, looked up): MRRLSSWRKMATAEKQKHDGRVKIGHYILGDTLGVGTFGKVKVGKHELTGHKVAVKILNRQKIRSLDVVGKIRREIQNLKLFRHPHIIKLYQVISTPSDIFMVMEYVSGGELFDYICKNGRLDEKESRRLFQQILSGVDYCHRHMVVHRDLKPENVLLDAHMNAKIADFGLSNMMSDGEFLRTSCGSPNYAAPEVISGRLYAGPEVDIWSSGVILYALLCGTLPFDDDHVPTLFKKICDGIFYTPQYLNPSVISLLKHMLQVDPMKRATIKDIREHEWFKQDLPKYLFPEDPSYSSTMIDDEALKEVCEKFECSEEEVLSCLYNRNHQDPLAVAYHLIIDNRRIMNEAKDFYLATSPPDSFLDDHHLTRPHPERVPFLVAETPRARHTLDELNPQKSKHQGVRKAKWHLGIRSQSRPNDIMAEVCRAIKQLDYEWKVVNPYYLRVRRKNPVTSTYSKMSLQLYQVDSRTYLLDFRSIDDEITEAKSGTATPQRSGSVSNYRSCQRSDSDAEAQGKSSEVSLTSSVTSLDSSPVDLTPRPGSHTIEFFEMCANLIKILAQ

CN1C[C@H](Nc2nc3cc[nH]c3c(=O)n2C)C[C@H](c2ccc3c(c2)OCCO3)C1
inactive: all assays above

Source: ChEMBL document CHEMBL4350961, “Discovery of Pyrrolo[3,2- d]pyrimidin-4-one Derivatives as a New Class of Potent and Cell-Active Inhibitors of P300/CBP-Associated Factor Bromodomain” (J Med Chem, 2019)
